In article PMC6071421 (Journal of investigative medicine : the official …, 2017):

Target: T1, FFA2 (GPR43; Ffar2) (Mus musculus, UniProt Q8VCK6)
T1 sequence (Q8VCK6 1-330): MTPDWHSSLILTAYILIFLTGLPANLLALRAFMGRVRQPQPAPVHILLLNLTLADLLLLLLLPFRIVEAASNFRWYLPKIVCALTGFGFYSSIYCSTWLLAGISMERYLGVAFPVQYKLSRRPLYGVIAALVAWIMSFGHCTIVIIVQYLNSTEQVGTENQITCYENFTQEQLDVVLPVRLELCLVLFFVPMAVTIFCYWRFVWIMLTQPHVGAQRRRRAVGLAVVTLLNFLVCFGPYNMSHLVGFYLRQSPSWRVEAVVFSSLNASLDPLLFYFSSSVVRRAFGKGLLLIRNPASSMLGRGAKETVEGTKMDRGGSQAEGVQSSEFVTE
Assay: Ca2+ mobilization, Fluo-8, fluorometric imaging plate reader, beta TC3 cells
Format: cell-based
Conditions: agonist; endogenous receptor in beta TC3 cells; N = 13
Summary of the method: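 Mouse βTC3 β cells (express Ffar2 but not Ffar3) loaded with 5 μM Fluo-8 for 60 min at 37°C. Test compounds were added as serial dilutions, each concentration in quadruplicate, and fluorescence was read on a FLIPR. Response was delta F/f: (post-stimulation max − pre-stimulation min)/pre-stimulation min. pEC50 and Emax came from non-linear regression. Experiments were repeated in triplicate.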

pEC50: 2.32±0.21 -log M
Compound: CC(=O)O [Acetate]
